From ChEMBL document CHEMBL1781935, “Amberlite-IRA-402 (OH) ion exchange resin mediated synthesis of indolizines, pyrrolo [1,2-a] quinolines and isoquinolines: antibacterial and antifungal evaluation of the products” (2011)
Converted amounts (≈) assume the structure as drawn. The source made the active and inactive calls. No cut-off for these calls is given here.

Legend:
Escherichia coli [1] = experiment: Antibacterial activity against Escherichia coli ATCC 25938; format: functional
Method in brief: (§1)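 MIC by broth and agar dilution. Broth: 0.1 ml suspension (2 × 10^6 cfu/ml) in Mueller-Hinton broth with test drug at 1–1000 µg/ml, 37 °C overnight. Agar: serial drug dilutions in Mueller-Hinton agar, spot-inoculated with 2 × 10^6 cfu/spot, 37 °C for 24 h. MIC was the lowest concentration with no visible growth. Antibiotic controls were included.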

Shigella dysenteriae [2] = experiment: Antibacterial activity against Shigella dysenteriae isolate 3 at 1 to 1000 ug/ml after overnight incubation by disc diffusion method; format: functional
Staphylococcus aureus [3] = experiment: Antibacterial activity against Staphylococcus aureus ATCC 25923; format: functional; method in brief: as §1
Klebsiella pneumoniae [4] = experiment: Antibacterial activity against Klebsiella pneumoniae isolate J/1/4; format: functional; method in brief: as §1
Escherichia coli [5] = experiment: Antibacterial activity against Escherichia coli ATCC 25938 at 1 to 1000 ug/ml after overnight incubation by disc diffusion method; format: functional
Method in brief: (§2)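 Disc diffusion on Mueller-Hinton agar. Plates seeded with 0.1 ml bacterial suspension (2 × 10^6 cfu/ml). Sterile 6 mm paper discs were impregnated with compound solutions at 1–1000 µg/ml and incubated at 37 °C overnight. Read-out was the diameter of the clear inhibition zone. Stocks were 1 mg/ml in 4% Tween 80 or 4% propylene glycol.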

Vibrio cholerae [6] = experiment: Antibacterial activity against Vibrio cholerae isolate 720 at 1 to 1000 ug/ml after overnight incubation by disc diffusion method; format: functional
Shigella dysenteriae [7] = experiment: Antibacterial activity against Shigella dysenteriae isolate 3; format: functional
Staphylococcus aureus [8] = experiment: Antibacterial activity against Staphylococcus aureus ATCC 25923 at 10 to 80 ug/ml after overnight incubation by broth dilution method; format: functional, organism-based
Method in brief: (§3)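 Bactericidal testing with double-fold drug dilutions in Mueller-Hinton broth. Tubes inoculated with 1 ml suspension (2 × 10^6 cfu/ml) and shaken at 200 rpm at 37 °C for 24 h. Drug was added at mid-logarithmic growth. Viable colony counts were taken from 1.0 ml aliquots plated on nutrient agar.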

Micrococcus luteus [9] = experiment: Antibacterial activity against Micrococcus luteus AGD1 at 1 to 1000 ug/ml after overnight incubation by disc diffusion method; format: functional; method in brief: as §2
Salmonella typhi [10] = experiment: Antibacterial activity against Salmonella typhi DIRW at 1 to 1000 ug/ml after overnight incubation by disc diffusion method; format: functional; details: Salmonella enterica subsp. enterica serovar Typhi
Enterococcus faecalis [11] = experiment: Antibacterial activity against Streptococcus faecalis isolate 29212; format: functional; method in brief: as §1
Vibrio cholerae [12] = experiment: Antibacterial activity against Vibrio cholerae isolate 7201 at 1 to 1000 ug/ml after overnight incubation by disc diffusion method; format: functional
Salmonella typhimurium [13] = experiment: Antibacterial activity against Salmonella Typhimurium isolate 11; format: functional, Salmonella enterica subsp. enterica serovar Typhimurium; details: Salmonella enterica; method in brief: as §1
Salmonella typhi [14] = experiment: Antibacterial activity against Salmonella typhi DIRW; format: functional, Salmonella enterica subsp. enterica serovar Typhi; details: Salmonella enterica
Pseudomonas aeruginosa [15] = experiment: Antibacterial activity against Pseudomonas aeruginosa ATCC 27853 at 10 to 80 ug/ml after overnight incubation by broth dilution method; format: functional, organism-based; method in brief: as §3
Salmonella typhimurium [16] = experiment: Antibacterial activity against Salmonella Typhimurium isolate 11 at 1 to 1000 ug/ml after overnight incubation by disc diffusion method; format: functional, organism-based; details: Salmonella enterica subsp. enterica serovar Typhimurium; method in brief: as §2
Escherichia coli [17] = experiment: Antibacterial activity against Escherichia coli ATCC 25938 at 10 to 80 ug/ml after overnight incubation by broth dilution method; format: functional, organism-based; method in brief: as §3
Shigella flexneri [18] = experiment: Antibacterial activity against Shigella flexneri DN13 at 1 to 1000 ug/ml after overnight incubation by disc diffusion method; format: functional; method in brief: as §2
Shigella flexneri [19] = experiment: Antibacterial activity against Shigella flexneri DN13; format: functional; method in brief: as §1
Vibrio cholerae [20] = experiment: Antibacterial activity against Vibrio cholerae isolate 7201; format: functional
Bacillus subtilis [21] = experiment: Antibacterial activity against Bacillus subtilis UC564 at 1 to 1000 ug/ml after overnight incubation by disc diffusion method; format: functional; method in brief: as §2
Vibrio parahaemolyticus [22] = experiment: Antibacterial activity against Vibrio parahaemolyticus isolate 72016; format: functional; method in brief: as §1
Pseudomonas aeruginosa [23] = experiment: Antibacterial activity against Pseudomonas aeruginosa ATCC 27853; format: functional; method in brief: as §1
Bacillus subtilis [24] = experiment: Antibacterial activity against Bacillus subtilis UC564; format: functional; method in brief: as §1
Bacillus subtilis [25] = experiment: Antibacterial activity against Bacillus subtilis UC564 at 10 to 80 ug/ml after overnight incubation by broth dilution method; format: functional, organism-based; method in brief: as §3
Vibrio parahaemolyticus [26] = experiment: Antibacterial activity against Vibrio parahaemolyticus isolate 72016 at 1 to 1000 ug/ml after overnight incubation by disc diffusion method; format: functional; method in brief: as §2
Klebsiella pneumoniae [27] = experiment: Antibacterial activity against Klebsiella pneumoniae isolate J/1/4 at 1 to 1000 ug/ml after overnight incubation by disc diffusion method; format: functional; method in brief: as §2
Shigella dysenteriae [28] = experiment: Antibacterial activity against Shigella dysenteriae isolate 3 at 10 to 80 ug/ml after overnight incubation by broth dilution method; format: functional, organism-based
Enterococcus faecalis [29] = experiment: Antibacterial activity against Enterococcus faecalis isolate 29212 at 1 to 1000 ug/ml after overnight incubation by disc diffusion method; format: functional; method in brief: as §2
Micrococcus luteus [30] = experiment: Antibacterial activity against Micrococcus luteus AGD1; format: functional; method in brief: as §1
Vibrio cholerae [31] = experiment: Antibacterial activity against Vibrio cholerae isolate 7201 at 10 to 80 ug/ml after overnight incubation by broth dilution method; format: functional, organism-based
Staphylococcus aureus [32] = experiment: Antibacterial activity against Staphylococcus aureus ATCC 25923 at 1 to 1000 ug/ml after overnight incubation by disc diffusion method; format: functional; method in brief: as §2
Pseudomonas aeruginosa [33] = experiment: Antibacterial activity against Pseudomonas aeruginosa ATCC 27853 at 1 to 1000 ug/ml after overnight incubation by disc diffusion method; format: functional; method in brief: as §2

Structure (SMILES)	MIC (Escherichia coli [1])	diameter of the inhibition zone (DIZ) (Shigella dysenteriae [2])	MIC (Staphylococcus aureus [3])	MIC (Klebsiella pneumoniae [4])	diameter of the inhibition zone (DIZ) (Escherichia coli [5])	diameter of the inhibition zone (DIZ) (Vibrio cholerae [6])	MIC (Shigella dysenteriae [7])	Activity (Staphylococcus aureus [8])	diameter of the inhibition zone (DIZ) (Micrococcus luteus [9])	diameter of the inhibition zone (DIZ) (Salmonella typhi [10])	MIC (Enterococcus faecalis [11])	diameter of the inhibition zone (DIZ) (Vibrio cholerae [12])	MIC (Salmonella typhimurium [13])	MIC (Salmonella typhi [14])	Activity (Pseudomonas aeruginosa [15])	diameter of the inhibition zone (DIZ) (Salmonella typhimurium [16])	Activity (Escherichia coli [17])	diameter of the inhibition zone (DIZ) (Shigella flexneri [18])	MIC (Shigella flexneri [19])	MIC (Vibrio cholerae [20])	also measured
N#Cc1cc2ccccn2c1C(=O)c1ccccc1	> 500 µg/mL	9 mm	32 µg/mL (≈ 130 µM)	64 µg/mL (≈ 260 µM)	inactive	10 mm	128 µg/mL (≈ 520 µM)	Active	7.5 mm	inactive	500 µg/mL (≈ 2030 µM)	10 mm	500 µg/mL (≈ 2030 µM)	500 µg/mL (≈ 2030 µM)	Active	inactive	Active	inactive	500 µg/mL (≈ 2030 µM)	16 µg/mL (≈ 65 µM)	diameter of the inhibition zone (DIZ) (Bacillus subtilis [21]): 9.7 mm; MIC (Vibrio parahaemolyticus [22]): 256 µg/mL (≈ 1040 µM); MIC (Pseudomonas aeruginosa [23]): > 500 µg/mL; MIC (Bacillus subtilis [24]): 16 µg/mL (≈ 65 µM); Activity (Bacillus subtilis [25]): Active; diameter of the inhibition zone (DIZ) (Vibrio parahaemolyticus [26]): 7.5 mm; diameter of the inhibition zone (DIZ) (Klebsiella pneumoniae [27]): 8.9 mm; Activity (Shigella dysenteriae [28]): Active; diameter of the inhibition zone (DIZ) (Enterococcus faecalis [29]): inactive; MIC (Micrococcus luteus [30]): 256 µg/mL (≈ 1040 µM); Activity (Vibrio cholerae [31]): Active; diameter of the inhibition zone (DIZ) (Staphylococcus aureus [32]): 12.1 mm; diameter of the inhibition zone (DIZ) (Pseudomonas aeruginosa [33]): inactive
CCOC(=O)c1c(C(=O)OCC)c2ccc3ccccc3n2c1C(=O)c1ccccc1	> 500 µg/mL	11.1 mm	64 µg/mL (≈ 154 µM)	256 µg/mL (≈ 616 µM)	8.1 mm	7.7 mm	32 µg/mL (≈ 77 µM)	Active	inactive	inactive	500 µg/mL (≈ 1200 µM)	7.7 mm	> 500 µg/mL	500 µg/mL (≈ 1200 µM)	Active	inactive	Active	inactive	> 500 µg/mL	128 µg/mL (≈ 308 µM)	diameter of the inhibition zone (DIZ) (Bacillus subtilis [21]): 10 mm; MIC (Vibrio parahaemolyticus [22]): 64 µg/mL (≈ 154 µM); MIC (Pseudomonas aeruginosa [23]): 32 µg/mL (≈ 77 µM); MIC (Bacillus subtilis [24]): 16 µg/mL (≈ 38.5 µM); Activity (Bacillus subtilis [25]): Active; diameter of the inhibition zone (DIZ) (Vibrio parahaemolyticus [26]): 9.3 mm; diameter of the inhibition zone (DIZ) (Klebsiella pneumoniae [27]): 8.6 mm; Activity (Shigella dysenteriae [28]): Active; diameter of the inhibition zone (DIZ) (Enterococcus faecalis [29]): inactive; MIC (Micrococcus luteus [30]): 500 µg/mL (≈ 1200 µM); Activity (Vibrio cholerae [31]): Active; diameter of the inhibition zone (DIZ) (Staphylococcus aureus [32]): 10.2 mm; diameter of the inhibition zone (DIZ) (Pseudomonas aeruginosa [33]): 9.7 mm
